Reference: paper PMC7195875 (Science signaling, 2018)

Experiments:
R848-induced PBMC = details: read-out: IC50 on R848-induced PBMC; cited from earlier work
[1] = system: IL-1β-induced NF-κB activity; details: read-out: IC50 for IL-1β-induced NF-κB activity; cited from earlier work
TLR7 [2] = experiment: R848-induced TNFα release from primary macrophages; assay type: cell-based, mouse; details: six hours
In short: (§1)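 Macrophages came from bone marrow of female C57BL/6 mice, grown 6 d in DMEM with 10% FCS and 30% L-cell-conditioned medium. Cells were stimulated with the respective agonist for 6 h alongside graded test compound concentrations. TNFα in supernatants was measured by ELISA. Means ± SD of 3 independent experiments.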

MyD88 homodimerization = MyD88 homodimerization (UniProt P0AES6+Q99836); experiment: Co-immunoprecipitation with MyD88-GyrB in RAW264.7 cells; assay type: cell-based, mouse; details: co-IP
TLR9 [3] = experiment: Western blot of IκBα degradation and MAPK phosphorylation after CpG-DNA; assay type: cell-based, mouse
In short: (§2)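 Bone-marrow macrophages (6 d culture in L-cell-conditioned medium) were stimulated with the respective agonist with or without test compound. Lysates were immunoblotted for the indicated signaling proteins, with total p38 as loading control. Blots are representative of 3 independent experiments.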

TLR7 [4] = experiment: Western blot of NF-κB- and MAPK-pathway activation after R848; assay type: cell-based, mouse
In short: as §2

TLR4 = experiment: LPS-induced TNFα release from primary macrophages; assay type: cell-based, mouse; details: six hours
In short: as §1

TIRAP-GyrB = TIRAP-GyrB (UniProt P0AES6+Q99JY1); experiment: NF-κB luciferase reporter, TIRAP-GyrB HEK293T cells, coumermycin-induced; assay type: cell-based, human
In short: (§3)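 HEK293T NF-κB luciferase reporter clones carried three NF-κB sites and GyrB fusions introduced by viral transduction with antibiotic selection. Cells received 100 nM coumermycin A1 plus test compound at 10 concentrations (56 μM–2.8 nM) in triplicate, 0.24% final DMSO. After 24 h, AlamarBlue (1 h, 37 °C) measured viability, then SteadyLite luminescence. Values were normalised to coumermycin alone (0%) and coumermycin + 30 μM PS-1145 (100%).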

[5] = target: TIR-domain of MyD88 / full length MyD88 (Homo sapiens, UniProt Q99836); experiment: Co-IP of MyD88 TIR-domain with full-length MyD88 in HEK293T cells; assay type: cell-based
In short: (§4)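 HEK293T cells were transfected by Lipofectamine with epitope-tagged MyD88: FLAG full-length plus HA-TIR domain or DD domain. Test compound or DMSO was added 7 h post-transfection, and cells were lysed at 20 h for 20 min at 4 °C in HEPES pH 7.5 buffer with 0.5% NP-40. Cleared lysates underwent FLAG M2 resin IP for 1 h at 4 °C, then immunoblotting with densitometry. Blots represent 4 independent experiments.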

[6] = target: DD-domain of MyD88 / full length MyD88 (Homo sapiens, UniProt Q99836); experiment: Co-IP of MyD88 DD-domain with full-length MyD88 in HEK293T cells; assay type: cell-based
In short: as §4

TLR9 [7] = experiment: CpG-DNA-induced TNFα release from primary macrophages; assay type: cell-based, mouse; details: six hours
In short: as §1

RAW264.7 cells = experiment: Toxicity; assay type: cell-based, mouse; details: read-out: TLR9 Toxicity EC50, Table 1
Dectin-1 [8] = experiment: Western blot of signaling after Curdlan; assay type: cell-based, mouse
In short: as §2

Dectin-1 [9] = experiment: Curdlan-induced TNFα release from primary macrophages; assay type: cell-based, mouse; details: six hours
In short: as §1

[10] = target: T1, full length human estrogen receptor α (Homo sapiens, UniProt P03372); experiment: Competitive radiometric estrogen receptor binding assay, ERα; details: relative binding affinity, estradiol = 100
T1 sequence (P03372 1-595): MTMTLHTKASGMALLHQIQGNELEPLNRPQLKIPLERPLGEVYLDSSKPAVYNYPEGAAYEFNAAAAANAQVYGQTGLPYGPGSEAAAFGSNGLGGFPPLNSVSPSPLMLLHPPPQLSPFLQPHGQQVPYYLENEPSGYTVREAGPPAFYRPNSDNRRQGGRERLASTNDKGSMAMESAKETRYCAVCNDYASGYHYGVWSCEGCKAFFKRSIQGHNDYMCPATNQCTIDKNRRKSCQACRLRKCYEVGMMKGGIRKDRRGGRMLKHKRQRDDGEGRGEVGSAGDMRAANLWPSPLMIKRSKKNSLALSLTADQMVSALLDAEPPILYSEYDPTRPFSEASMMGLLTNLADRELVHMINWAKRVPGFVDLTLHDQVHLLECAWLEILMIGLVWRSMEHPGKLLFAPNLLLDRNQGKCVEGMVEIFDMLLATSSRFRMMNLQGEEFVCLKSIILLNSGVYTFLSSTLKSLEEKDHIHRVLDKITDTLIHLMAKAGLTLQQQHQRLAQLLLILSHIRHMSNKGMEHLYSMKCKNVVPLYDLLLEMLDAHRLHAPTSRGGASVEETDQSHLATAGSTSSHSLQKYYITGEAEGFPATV

[11] = target: full length human estrogen receptor β (Homo sapiens, UniProt Q92731); experiment: Competitive radiometric estrogen receptor binding assay, ERβ; details: relative binding affinity, estradiol = 100
full length human estrogen receptor β, sequence (Q92731 whole entry): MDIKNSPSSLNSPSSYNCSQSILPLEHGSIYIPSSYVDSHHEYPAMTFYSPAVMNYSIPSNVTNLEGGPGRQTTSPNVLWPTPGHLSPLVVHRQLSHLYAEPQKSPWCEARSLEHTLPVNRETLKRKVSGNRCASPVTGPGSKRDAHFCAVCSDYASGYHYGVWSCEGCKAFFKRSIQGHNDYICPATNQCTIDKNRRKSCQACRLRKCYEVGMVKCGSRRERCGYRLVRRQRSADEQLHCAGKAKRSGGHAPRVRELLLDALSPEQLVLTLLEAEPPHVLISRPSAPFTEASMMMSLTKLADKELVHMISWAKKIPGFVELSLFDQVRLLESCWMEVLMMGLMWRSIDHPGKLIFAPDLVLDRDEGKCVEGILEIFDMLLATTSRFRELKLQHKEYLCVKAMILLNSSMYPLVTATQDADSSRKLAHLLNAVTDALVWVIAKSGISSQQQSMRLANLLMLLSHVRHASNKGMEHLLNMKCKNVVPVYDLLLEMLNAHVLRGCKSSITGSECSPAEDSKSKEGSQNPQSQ

TLR2 = experiment: Pam3Cys-induced TNFα release from primary macrophages; assay type: cell-based, mouse; details: six hours
In short: as §1

MyD88-GyrB = MyD88-GyrB (UniProt P0AES6+Q99836); experiment: NF-κB luciferase reporter, MyD88-GyrB HEK293T cells, coumermycin-induced; assay type: cell-based, human
In short: as §3

MyD88 signaling complex = MyD88 signaling complex (UniProt P0AES6+Q99836); assay type: cell-based, mouse; details: 10 μM MPP, 1 μM CpG-DNA, RAW264.7
In short: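 RAW264.7 cells stably expressing FLAG-MyD88-GyrB were SILAC-labelled (light/medium/heavy) in Arg/Lys-free RPMI with 10% dialysed FBS. Heavy cells got 10 μM test compound for 20 min; medium and heavy were then stimulated with 1 μM CpG-DNA for 60 min. […] Quantitative MS gave fold-change versus unstimulated cells, with unique peptides counted.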

CC[C@@H]1[C@H](F)C(=O)N[C@@H]1COc1nccc2cc(C(N)=O)c(OC)cc12 [Pf-06650833, 1-{[(2S,3S,4S)-3-Ethyl-4-fluoro-5-oxopyrrolidin-2-yl]methoxy}−7-methoxyisoquinoline-6-carboxamide]
IC50 (R848-induced PBMC): 0.0024 µM

NC(=O)[C@H]1CCS[C@@H]2C[C@]3(CCCN3C(=O)Cc3ccc(NC(=O)COc4ccc(Cl)cc4Cl)cc3)C(=O)N12 [ST2825]
IC50 [1]: > 10 µM

Cc1c(-c2ccc(O)cc2)nn(-c2ccc(O)cc2)c1-c1ccc(OCCN2CCCCC2)cc1 [MPP, methyl-piperidino-pyrazole]
TNFα release, Resiquimod (R848; TLR7) (TLR7 [2]): interfered with TNFα release | recruitment of endogenous MyD88 and IRAK4 to GyrB-MyD88 (MyD88 homodimerization): inhibited recruitment of endogenous MyD88 and IRAK4 | block of IκBα degradation and MAPK phosphorylation after CpG-DNA (TLR9 [3]): almost completely | block of NF-κB- and MAPK-pathway activation downstream of R848 (TLR7 [4]): not completely | TNFα release, LPS (TLR4) (TLR4): interfered with TNFα release | inhibition of TIRAP-mediated NF-κB activity (TIRAP-GyrB): low μM concentrations | interaction of the TIR-domain with full length MyD88 [5]: strongly reduced | interaction of the DD-domain with full length MyD88 [6]: but not the DD-domain | TNFα release, CpG-DNA (TLR9) (TLR9 [7]): interfered with TNFα release | EC50 (RAW264.7 cells): 13.2 ± 2.4 µM | Curdlan-induced cell activation (Dectin-1 [8]): remained largely unaffected | TNFα release induced by Curdlan (Dectin-1 [9]): did not reduce TNFα release | RBA ERα [10]: 12 ± 2 | RBA ERβ [11]: 0.05 ± 0.01 | TNFα release, Pam3Cys (TLR2) (TLR2): interfered with TNFα release | inhibition of MyD88-mediated NF-κB activity (MyD88-GyrB): low μM concentrations | recruitment of activation-dependent MyD88-interacting proteins, including IRAK4 (MyD88 signaling complex): almost completely blocked recruitment
